# Experimental data gathered from unrelated publications.
# Target: Serine/threonine-protein kinase 17A (STK17A, Homo sapiens, UniProt Q9UEE5)
# One construct used (Q9UEE5 1-414): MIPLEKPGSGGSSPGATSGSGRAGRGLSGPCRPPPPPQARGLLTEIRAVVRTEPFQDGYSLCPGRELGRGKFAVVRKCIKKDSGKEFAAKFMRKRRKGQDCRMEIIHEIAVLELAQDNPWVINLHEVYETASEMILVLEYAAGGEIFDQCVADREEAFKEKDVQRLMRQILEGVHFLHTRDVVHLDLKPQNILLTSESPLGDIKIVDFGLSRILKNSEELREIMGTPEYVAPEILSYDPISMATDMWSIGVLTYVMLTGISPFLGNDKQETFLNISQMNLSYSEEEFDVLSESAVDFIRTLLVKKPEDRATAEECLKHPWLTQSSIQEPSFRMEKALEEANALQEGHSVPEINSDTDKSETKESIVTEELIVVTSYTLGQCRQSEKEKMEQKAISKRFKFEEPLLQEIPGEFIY
SMILES,effect on,action,method,concentration,quantity,result
Cn1cc(-c2cccc(N3CCc4c(sc5c4CC(C)(C)C5)C3=O)c2CO)cc(Nc2ccncn2)c1=O,enzyme activity,inhibitor,,1 µM,inhibition,-5%
COc1ncccc1-c1cnn2ccc(N3CCN(C(=O)OC(C)C)CC3)nc12,binding,,competition with immobilised ligand,1 µM,remaining binding,6.4%
Cn1cc(-c2cc(F)cc(N3CCn4c(cc5c4CCCC5)C3=O)c2CO)cc(Nc2ccc(N3CCN(C4COC4)CC3)cn2)c1=O,enzyme activity,inhibitor,,0.1 µM,inhibition,3%
Cc1nn(C)cc1-c1nc2c(N3CCN(Cc4ccc(Cl)cc4)CC3)c(Cl)cnc2[nH]1,binding,,competition with immobilised ligand,1 µM,remaining binding,13%
CC(C)(C)c1cc(C=C(C#N)C#N)cc(Br)c1O,enzyme activity,inhibitor,,0.5 µM,remaining activity,92.3%
C#Cc1n[nH]c2c(-c3cn([C@@H](C)c4ccccc4)c(=O)[nH]c3=O)cc(F)cc12,enzyme activity,inhibitor,,0.1 µM,inhibition,1.1%
Nc1ncc(-c2nc(N3CCOCC3)nc(N3CCOCC3)n2)c(C(F)F)n1,binding,,competition with immobilised ligand,10 µM,remaining binding,89%
Cn1cncc1[C@](O)(COc1ccc(C#N)cc1-c1ccc(OC(F)(F)F)cc1)c1ccc(C#N)cc1,cell-free assay,,competition with immobilised ligand,1 µM,remaining binding,100%
C#Cc1n[nH]c2c(-c3cn([C@@H](C)c4ccccn4)c(=O)[nH]c3=O)cc(F)cc12,enzyme activity,inhibitor,,0.1 µM,inhibition,-0.6%
O=c1[nH]c2ccccc2n1C1CCN(Cc2ccc(-c3[nH]c4cc5ncnc5cc4nc3-c3ccccc3)cc2)CC1,cell-free assay,,,0.5 µM,remaining signal,98.2%
